# Laboratory results taken from ChEMBL document CHEMBL5131497, “Design, Synthesis, and Characterization of TNP-2198, a Dual-Targeted Rifamycin-Nitroimidazole Conjugate with Potent Activity against Microaerophilic and Anaerobic Bacterial Pathogens” (J Med Chem, 2022).
# What was measured:
# [1] = Drug distribution in Sprague-Dawley rat stomach tissue measured at 12 hrs; format: ADME, tissue-based; settings: read-out: Ct
# Summary of the method: (§1)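 Sprague–Dawley rats were dosed with TNP-2198. Concentrations were measured in plasma (ng/mL) and in tissues or contents (ng/g) at 0.5, 2, 6, 12 and 24 h after dosing. Values below the limit of quantification are reported as BLOQ.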
# [2] = Drug distribution in Sprague-Dawley rat gums measured at 0.5 hrs; format: ADME, tissue-based, Gingiva; settings: read-out: Ct; summary of the method: as §1
# [3] = Drug distribution in Sprague-Dawley rat large intestine content measured at 2 hrs; format: ADME, tissue-based; settings: read-out: Ct; summary of the method: as §1
# [4] = Oral bioavailability in Sprague-Dawley rat at 50 mg/kg; format: ADME, organism-based; settings: in vivo
# Clostridioides difficile [5] = experiment: Antibacterial activity against Clostridioides difficile CB1921 ATCC BAA1382 measured after 3 days; format: functional; settings: CB1921 ATCC BAA1382, 72 h, time 3 day
# [6] = Tmax in Beagle dog at 25 mg/kg, po; format: ADME, organism-based, Canis lupus familiaris; settings: in vivo
# Syrian golden hamster [7] = experiment: Antibacterial activity against Clostridioides difficile UNT-103-1 infected in Syrian hamster assessed as survival at 15 to 45 mg/kg, po administered once a daily for 5 days after 18 hrs post 10 mg/kg clindamycin treatment and measured upto 21 days; format: functional, Mesocricetus auratus; settings: dose 15-45 mg/kg, time <= 21 day
# Summary of the method: (§2)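 Male Golden Syrian hamsters (80-90 g), housed singly, were gavaged with C. difficile UNT103-1 grown in sporulation medium broth and diluted to OD600 1 in prereduced broth. […] From 18 h later, drug or vehicle was given by oral gavage once daily for 5 days. Survival was recorded through day 21.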
# Fusobacterium nucleatum = experiment: Antibacterial activity against Fusobacterium nucleatum ATCC 25586; format: functional
# [8] = Drug distribution in Sprague-Dawley rat ascites fluid measured at 0.5 hrs; format: ADME, tissue-based, Ascitic fluid; settings: read-out: Ct; summary of the method: as §1
# Gardnerella vaginalis [9] = experiment: Resistance development in Gardnerella vaginalis MMX 5973 assessed as mutation prevention concentration using at 4.50 x 10^8 CFU inoculum; format: functional; settings: dose 0.5 µg/ml
# Clostridioides difficile [10] = experiment: Antibacterial activity against Clostridioides difficile clinical isolate China; format: functional
# [11] = Antibacterial activity against Mobiluncus mulieris ATCC 35243; format: functional
# [12] = test system: Porphyromonas asaccharolytica; experiment: Antibacterial activity against metronidazole-resistant Prevotella asaccharolytica MMX 3552; format: functional
# [13] = Drug distribution in Sprague-Dawley rat vaginal tissue measured at 24 hrs; format: ADME, tissue-based, Vagina; settings: in vivo, BLD = below limit of detection; summary of the method: as §1
# [14] = AUC in Beagle dog at 5 mg/kg, iv; format: ADME, organism-based, Canis lupus familiaris; parameters: dose 5 mg/kg, route iv; settings: in vivo
# Summary of the method: (§3)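 Plasma PK after single intravenous or oral dosing. Mice C57BL/6 at 5 mg/kg IV or 20 mg/kg PO; Sprague–Dawley rats at 10 mg/kg IV or 50 mg/kg PO; beagle dogs at 5 mg/kg IV or 25 mg/kg PO. AUC reported in ng·h/mL. Clearance from the IV arms in mL/min·kg.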
# Gardnerella vaginalis [15] = experiment: Resistance development in Gardnerella vaginalis MMX 5973 assessed as spontaneous resistance frequency using at 4.50 x 10^8 CFU inoculum at 1 ug/ml; format: functional; settings: dose 1 µg/ml
# Summary of the method: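 Resistant colonies were counted at each drug concentration in two separate tests (test 1, test 2) and averaged. The spontaneous resistance frequency was taken from the mean colony count relative to the inoculum plated. Drug levels tested were 0.5, 1, 2 and 4 µg/mL, and a mutation prevention concentration (MPC) was also reported.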
# [16] = Drug distribution in Sprague-Dawley rat large intestine tissue measured at 6 hrs; format: ADME, tissue-based; settings: read-out: Ct; summary of the method: as §1
# [17] = Drug distribution in Sprague-Dawley rat stomach content measured at 2 hrs; format: ADME, tissue-based; settings: read-out: Ct; summary of the method: as §1
# Prevotella disiens = experiment: Antibacterial activity against Prevotella disiens MMX 3446; format: functional
# Syrian golden hamster [18] = experiment: Antibacterial activity against Clostridioides difficile UNT-103-1 infected in Syrian hamster assessed as mortality at 5 mg/kg, po administered once a daily for 5 days after 18 hrs post 10 mg/kg clindamycin treatment and measured after 7 to 9 days; format: functional, Mesocricetus auratus; settings: time 7-9 day; summary of the method: as §2
# [19] = Drug distribution in Sprague-Dawley rat vaginal secretion measured at 12 hrs; format: ADME, tissue-based, Vaginal fluid; settings: female, read-out: Ct; summary of the method: as §1
# [20] = Drug distribution in Sprague-Dawley rat brain measured at 24 hrs; format: ADME, tissue-based; settings: in vivo, BLD = below limit of detection; summary of the method: as §1
# [21] = Drug distribution in Sprague-Dawley rat large intestine content measured at 0.5 hrs; format: ADME, tissue-based; settings: read-out: Ct; summary of the method: as §1
# [22] = AUC in Sprague-Dawley rat at 10 mg/kg, iv; format: ADME, organism-based; parameters: dose 10 mg/kg, route iv; settings: in vivo; summary of the method: as §3
# Actinomyces naeslundii = experiment: Antibacterial activity against Actinomyces naeslundii ATCC 1210; format: functional
# [23] = Drug distribution in Sprague-Dawley rat gums measured at 6 hrs; format: ADME, tissue-based, Gingiva; settings: read-out: Ct; summary of the method: as §1
# [24] = Drug distribution in Sprague-Dawley rat brain measured at 12 hrs; format: ADME, tissue-based; settings: in vivo, BLD = below limit of detection; summary of the method: as §1
# [25] = Half life in Sprague-Dawley rat at 50 mg/kg, po; format: ADME, organism-based; settings: in vivo
# [26] = Drug distribution in Sprague-Dawley rat brain measured at 0.5 hrs; format: ADME, tissue-based; settings: read-out: Ct; summary of the method: as §1
# Clostridioides difficile [27] = experiment: Antibacterial activity against rifampicin-resistant Clostridium difficile MMX 3587; format: functional
# Clostridioides difficile [28] = experiment: Resistance development in Clostridioides difficile MMX 4381 assessed as spontaneous resistance frequency using at 1.23 x 10^9 CFU inoculum at 4 ug/ml; format: functional; settings: dose 4 µg/ml
# Bifidobacterium breve = experiment: Antibacterial activity against Bifidobacterium ATCC 15698; format: functional
# [29] = Clearance in Sprague-Dawley rat at 10 mg/kg, iv; format: ADME, organism-based; settings: in vivo; summary of the method: as §3
# Helicobacter pylori [30] = experiment: Antibacterial activity against rifampicin-resistant Helicobacter pylori CB1614 harboring rpoBL525I/D530N mutant measured after 5 days by agar dilution method; format: functional; settings: CB1614, 120 h, time 5 day
# Summary of the method: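 Agar dilution per CLSI. Wild-type ATCC 700392 (CB1531) and its derivatives carry defined resistance determinants. Drugs, alone or in 1:1 molar mixtures, were diluted 2-fold from 100× stocks into Mueller–Hinton agar with aged (≥2 weeks) sheep blood (5% v/v). MIC read after 5 days at 35 °C under microaerobic conditions from a campylobacter gas-generating system.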
# Gardnerella vaginalis [31] = experiment: Antibacterial activity against Gardnerella vaginalis clinical isolate China; format: functional
# Clostridioides difficile [32] = experiment: Antibacterial activity against Clostridioides difficile ATCC 9689; format: functional
# Helicobacter pylori [33] = experiment: Resistance development in Helicobacter pylori MMX 3719 assessed as mutation prevention concentration using at 1.90 x 10^8 CFU inoculum; format: functional; settings: dose 0.5 µg/ml
# Summary of the method: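 H. pylori MMX 3719 exposed to 0.5, 1, 2 and 4 µg/mL drug with an inoculum of 1.90×10^8 CFU at each level. Two independent tests were run, and resistant colonies were counted and averaged. A spontaneous resistance frequency was reported for each concentration, and the MPC was taken across the concentrations tested.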
# [34] = Drug distribution in Sprague-Dawley rat gums measured at 2 hrs; format: ADME, tissue-based, Gingiva; settings: read-out: Ct; summary of the method: as §1
# Helicobacter pylori [35] = experiment: Antibacterial activity against Helicobacter pylori infected in C57/BL6 mouse assessed as bacterial load in stomach at 1 mg/kg administered twice daily via oral gavage starting from 7 days post inoculation and administered for 7 days in presence of 10 mg/kg clarithromycin and 20 mg/kg amoxicillin (reference value: 5.25 log10CFU); format: functional; settings: time 7 day
structure (smiles),measurement,setting,value
CO[C@H]1/C=C/O[C@@]2(C)Oc3c(C)c(O)c4c(c3C2=O)C2=NC3(CCN(CCn5c([N+](=O)[O-])cnc5C)CC3)NC2=C(NC(=O)/C(C)=C\C=C\[C@H](C)[C@H](O)[C@@H](C)[C@@H](O)[C@@H](C)[C@H](OC(C)=O)[C@@H]1C)C4=O [RIFASUTENIZOL],concentration at 12 h,[1],114 ng/g
same,concentration at 0.5 h,[2],3470 ng/g
same,concentration at 2 h,[3],1170 ng/g
same,bioavailability,[4],48%
same,MIC,Clostridioides difficile [5],≤ 0.002 µg/mL
same,Tmax,[6],1.2 h
same,Activity,Syrian golden hamster [7],100%
same,MIC,Fusobacterium nucleatum,0.001 µg/mL
same,concentration at 0.5 h,[8],2620 ng/g
same,Activity,Gardnerella vaginalis [9],<=0.5 ug ml-1
same,MIC,Clostridioides difficile [10],≤ 0.06 µg/mL
same,MIC90,Clostridioides difficile [10],1 µg/mL
same,MIC,[11],0.001 µg/mL
same,MIC,[12],0.008 µg/mL
same,Ct,[13],Bld
same,AUC,[14],4530 ng·h/mL
same,Activity,Gardnerella vaginalis [15],<2 10^-9No_unit
same,concentration at 6 h,[16],3660 ng/g
same,concentration at 2 h,[17],1.75e+06 ng/g
same,MIC,Prevotella disiens,0.015 µg/mL
same,Activity,Syrian golden hamster [18],10%
same,concentration at 12 h,[19],366 ng/g
same,Ct,[20],Bld
same,concentration at 0.5 h,[21],1480 ng/g
same,AUC,[22],6490 ng·h/mL
same,MIC,Actinomyces naeslundii,0.001 µg/mL
same,concentration at 6 h,[23],3660 ng/g
same,Ct,[24],Bld
same,half-life,[25],0.94 h
same,concentration at 0.5 h,[26],114 ng/g
same,MIC,Clostridioides difficile [27],0.25 µg/mL
same,Activity,Clostridioides difficile [28],<8 10^-9No_unit
same,MIC,Bifidobacterium breve,0.015 µg/mL
same,clearance,[29],26 mL/min/kg
same,MIC,Helicobacter pylori [30],0.125 µg/mL
same,MIC,Gardnerella vaginalis [31],≤ 0.004 µg/mL
same,MIC90,Gardnerella vaginalis [31],0.06 µg/mL
same,MIC,Clostridioides difficile [32],0.0002 µg/mL
same,Activity,Helicobacter pylori [33],<=0.5 ug ml-1
same,concentration at 2 h,[34],6040 ng/g
same,Activity,Helicobacter pylori [35],1.7 log10CFU
